Screens: PubChem, The Scripps Research Institute Molecular Screening Center
Hits are enriched below; roughly 4.6% of the tested compounds scored in any of these assays.
OX1R antag-1 – antagonists of human orexin 1 receptor (OX1R); Orexin/Hypocretin receptor type 1 (Homo sapiens), O43613; OX1R-expressing cells, FRET antagonist read-out; inhibition, % at 6.6 µM; actives 1.8% (n = 330,000); AID 485270, 2010; in the data active = inhibition mostly above about 38%, no sharp cut-off; inactive = mostly below about 40%;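 also: 0% = agonist challenge alone and 100% = reference antagonist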
Target sequence (O43613 whole entry, looked up): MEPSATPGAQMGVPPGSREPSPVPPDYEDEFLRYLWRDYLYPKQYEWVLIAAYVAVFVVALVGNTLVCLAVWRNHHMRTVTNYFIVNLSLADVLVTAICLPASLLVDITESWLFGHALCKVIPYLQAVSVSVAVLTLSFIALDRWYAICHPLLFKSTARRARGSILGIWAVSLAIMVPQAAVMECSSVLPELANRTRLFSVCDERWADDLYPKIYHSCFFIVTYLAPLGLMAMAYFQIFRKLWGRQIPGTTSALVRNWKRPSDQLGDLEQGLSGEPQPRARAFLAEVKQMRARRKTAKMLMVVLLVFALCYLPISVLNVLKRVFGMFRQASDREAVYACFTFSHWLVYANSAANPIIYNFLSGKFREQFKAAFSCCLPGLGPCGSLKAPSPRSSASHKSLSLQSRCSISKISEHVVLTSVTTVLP
TAAR1 ag – human TAAR1 agonists, primary screen, Fluo-8 calcium fluorescence, CHO RD-HGA16 cells. Trace amine-associated receptor 1 (Homo sapiens), Q96RJ0. vehicle wells 0%, saturating PEA agonist 100%. activation, % at 3 µM. actives 0.99% (n = 360,000);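 active = activation above the mean activation of all test compounds in the run plus 3 SD, cut at about 38% in these data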
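Test system: RD-HGA16 (CHO) cells co-expressing Gα16 and hTAAR1 / Benchmarks: DMSO vehicle as 0%, PEA at EC100 as 100% / Repeats: no replicates (n 1) / Measure: % activation from peak over basal fluorescence ratio, DMSO-to-PEA scaled / Timing: 17-24 h plating, Fluo-8 75 min 37 °C, 30 min RT / Technique: kinetic Fluo-8 calcium fluorescence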
GPR7 antagonist – GPR7 receptor antagonists, primary screen, cell-based, fluorescence, single concentration. Neuropeptides B/W receptor type 1 (Homo sapiens), P48145. GPR7-expressing cells, fluorescence antagonist assay. inhibition, % at 4.4 µM. actives 1.1% (n = 290,000); in the data active = inhibition above about 16%, passing the limit was not always enough;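 also: cells stimulated with the agonist NPW; 0% = agonist with vehicle and 100% = vehicle without agonist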
TAAR1 antag – human TAAR1 antagonists, primary screen, Fluo-8 calcium fluorescence, CHO RD-HGA16 cells; antagonist; actives 1.5% (n = 360,000); Trace amine-associated receptor 1 (Homo sapiens), Q96RJ0; inhibition, % at 3 µM; AID 624466, 2012;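 active = inhibition above a per-plate cutoff, the mean inhibition of test compounds on that plate plus 3 SD, cut at about 49% in these data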;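 also: 0% = DMSO plus EC80 beta-PEA response and 100% = DMSO alone without agonist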
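System: RD-HGA16 CHO cells with stable hTAAR1 and Gα16 | Probe or stimulus: EC80 β-phenethylamine stimulus | Dosing: 3 µM, single point | Times: Dye loading 75 min at 37 °C, then 30 min room temperature | Measured by: Fluo-8 calcium-sensitive fluorescence | Read-out basis: % inhibition of agonist calcium response | Replicates: n of 1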
OX1R antag-2 – OX1R (HCRTR1) antagonists, primary screen, fluorescence, CHO/OX1R cells, Fluo-8 calcium, orexin A | actives 0.43% (n = 330,000) | inhibition, % at 5 µM | Fluo-8 calcium fluorescence;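 active = inhibition above its plate's threshold, mean inhibition of all tested compounds on the plate plus 3 SD, cut at about 37% in these data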;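 also: 0% = orexin A challenge wells and 100% = SB-334867-A antagonist wells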
CHO parental Ca – ATP-evoked calcium signal inhibitors, parental CHO, primary screen, counter-screen for OX1R antagonist project, cell-based, fluorescence, Fluo-8 calcium dye | AID 463079, 2010 | actives 0.63% (n = 330,000) | parental CHO-K1, ATP-induced calcium, Fluo-8 fluorescence | inhibition, % at 5.6 µM;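 active = inhibition above that plate's mean sample inhibition plus 3 SD, cut at about 26% in these data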;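 also: 0% = ATP-challenged DMSO wells and 100% = DMSO wells without ATP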
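test system = CHO parental line | reagent = ATP stimulus | measured by = intracellular calcium via Fluo-8 no-wash fluorescent dye | control set = ATP and no-ATP DMSO wells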
GPR7 antag conf – GPR7 receptor antagonists, confirmation, cell-based, fluorescence, single concentration; shares compounds with GPR7 antagonist; GPR7-expressing cells, calcium fluorescence antagonist mode; actives 52% (n = 2,400); inhibition, % at 4.4 µM; in the data active = inhibition above about 24%;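 also: stimulated with the GPR7 agonist NPW; 0% = agonist plus vehicle and 100% = vehicle alone without agonist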
MCHR1 antag – MCHR1 antagonists in cells, counter-screen for GPR7 antagonist project, cell-based, fluorescence, human | shares compounds with GPR7 antagonist | MCHR1-expressing cells, fluorescence antagonist assay | inhibition, % at 4.4 µM | actives 62% (n = 2,400) | AID 2148, 2009; in the data active = inhibition above about 22%;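 also: 0% = vehicle with agonist and 100% = vehicle without agonist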
* = called active by the depositor; . = no result shown.

SMILES	OX1R antag-1	TAAR1 ag	GPR7 antagonist	TAAR1 antag	OX1R antag-2	CHO parental Ca	GPR7 antag conf	MCHR1 antag
CC(C)CC(=O)N1CCN(c2ccc([N+](=O)[O-])c(NCc3ccccc3)c2)CC1	16	6	36*	5	-25	-32	26*	45*
O=C(COc1cccc(NC(=O)c2ccccc2)c1)c1ccc(F)cc1	10	15	-4	30	-29	-13	.	.
N=c1c(C(=O)NCc2ccc(F)cc2)cc2c(=O)n3ccccc3nc2n1CC1CCCO1 (centres undefined)	72*	-2	22*	-1	-24	-17	26*	12
CCn1c(CSc2ncccn2)nnc1SCC(=O)N1CCc2ccccc21	-1	1	-5	5	-25	-21	.	.
COC(=O)C1=C(C)N(C)C(=NCc2ccccc2C(F)(F)F)NC1c1ccc(C(F)(F)F)cc1 (centres undefined)	.	19	.	24	.	.	.	.
COc1ccc(/C=C/C(=O)NC(=S)NCC2CCCO2)cc1 (centres undefined)	21	4	-18	11	-36	-18	.	.
COc1cccc(C2c3[nH]c4ccccc4c3CCN2C(=O)c2ccccc2F)c1OC (centres undefined)	17	4	37*	0	-7	-1	27*	35*
CCCCC(c1nnnn1C1CCCC1)N1CCN(C2CCCCC2)CC1 (centres undefined)	5	13	42*	-14	-30	-17	47*	21
O=C(NNC(=O)C(c1ccccc1)c1ccccc1)c1ccccc1O	.	0	.	2	.	.	.	.
COc1ccc(OC)c(CC(=O)Nc2ccc3c(c2)c(=O)n(C)n3Cc2cccc(C(F)(F)F)c2)c1	.	3	.	-6	.	.	.	.
COc1ccc(-c2ccc(C(=O)Nc3cccc(NS(C)(=O)=O)c3)c3occc23)c(C)c1	.	3	.	71*	.	.	.	.
Cc1c(C(=O)NCc2ccc(C(C)C)cc2)sc(=O)n1Cc1cccc(F)c1	.	48*	.	53*	.	.	.	.
N#Cc1ccccc1N=C1CCCN1Cc1ccccc1	34	4	-11	-12	-17	-2	.	.
CC1=NN(C(C#N)c2ccccc2)C(c2ccccc2)C1 (centres undefined)	7	-1	37*	8	-7	0	5	-2
COc1ccccc1CC(=O)Nc1ccc2c(c1)C(=O)NC2=O	17	1	33*	3	0	4	23	16
Cc1cc(C)cc(NC(=O)CN2C(=O)NC(C)(c3ccccc3)C2=O)c1 (centres undefined)	13	8	-6	8	-10	-24	.	.
CCn1c(Cc2ccccc2)nnc1SCc1ccc([N+](=O)[O-])cc1	16	1	32*	-12	-22	-9	14	-2
OCCCNc1ncnc2c1ncn2[C@H]1CN(Cc2ccc(-c3ccccc3)cc2)C[C@@H](CO)O1	.	8	.	5	.	.	.	.
COC(=O)/C=C1\OCc2ccc(C)cc21	.	1	.	-18	.	.	.	.
c1csc(-c2nc(NCC3CCCO3)c3ccccc3n2)c1 (centres undefined)	68*	2	-3	24	-15	-24	.	.
CCOC(=O)CCS(=O)(=O)c1ccc(-c2ccc(S(=O)(=O)CCC(=O)OCC)cc2)cc1	9	13	31*	5	5	-11	44*	49*
CC(C)n1c(-c2ccco2)csc1=Nc1cccnc1	74*	6	30*	11	36	48*	36*	52*
CC(C)NC(=O)c1cc(C2CCCCN2S(=O)(=O)c2cccs2)on1 (centres undefined)	.	-1	.	-15	.	.	.	.
CCN(CC)S(=O)(=O)c1ccc(NC(=O)Nc2cccc(C(F)(F)F)c2)cc1	12	27	27*	9	6	35*	41*	57*
CC(C)=CCCC(C)=CCN1C(=O)CN(C)C1=O	.	1	.	-14	.	.	.	.
SMILES	OX1R antag-1	TAAR1 ag	GPR7 antagonist	TAAR1 antag	OX1R antag-2	CHO parental Ca	GPR7 antag conf	MCHR1 antag
COc1ccc(S(=O)(=O)NCCc2ccc(F)cc2)cc1	12	-1	-5	-6	-13	1	.	.
O=C(c1cccc([N+](=O)[O-])c1)N1CCOCC1	15	5	-3	-4	6	11	.	.
COc1ccc(CCNC(=O)c2cc3c(=O)n4ccccc4nc3n(CCN3CCOCC3)c2=N)cc1	31	7	10	18	-4	-1	.	.
O=C(N/N=C/c1cccc(OC(=O)c2ccco2)c1)c1ccc(F)cc1	10	-1	22*	18	-21	-11	16	23*
C=CCN1C(=O)S/C(=C/c2ccc(Sc3nc4ccccc4[nH]3)o2)C1=O	41	18	54*	39	47*	27	37*	75*
CC1CCCCC1NC(=O)COC(=O)COc1ccccc1F (centres undefined)	7	3	.	9	7	0	.	.
O=[N+]([O-])c1ccc(N2CCCC2)c([N+](=O)[O-])c1	.	-1	.	6	.	.	.	.
O=C(C(Cc1ccccc1)n1cccc1)N1CCN(Cc2ccccc2)CC1 (centres undefined)	17	.	25*	.	-46	-15	21	12
COC(=O)C1=C(C)N(Cc2ccccc2C(F)(F)F)C(=NCc2ccccc2C(F)(F)F)NC1c1ccc(C(F)(F)F)cc1 (centres undefined)	.	2	.	-25	.	.	.	.
COC(=O)C1=C(C)N(Cc2ccccc2)C(=NCCCCO)N[C@H]1c1cccc(C(F)(F)F)c1	6	9	.	-6	-11	2	.	.
